Experimental data: ChEMBL document CHEMBL3351240, “Antinociceptive properties of physalins from Physalis angulata” (J Nat Prod, 2014)
The source made the active and inactive calls.

Key:
Mus musculus [1] = assay: Antinociceptive activity in Swiss Webster mouse assessed as inhibition of acetic acid-induced abdominal constrictions at 10 mg/kg, ip dosed 40 mins before acetic acid injection; assay type: functional, organism-based; parameters: dose 10 mg/kg; conditions: Abdomen
Outline: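 Male Swiss Webster mice dosed ip 40 min before ip acetic acid 0.8% v/v (10 mL/kg). Writhes (abdominal contraction with hind limb stretching) counted 0–30 min after injection in a glass cylinder. Mean writhing scores ± SEM, n = 10 per group; ANOVA with Tukey.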

Mus musculus [2] = assay: Antinociceptive activity in Swiss Webster mouse assessed as inhibition of formalin-induced late phase pain response at 10 mg/kg, ip dosed 40 mins before formalin injection; assay type: functional, organism-based; parameters: dose 10 mg/kg
Outline: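 Mice acclimated 30 min, dosed ip 40 min before 20 μL 2.5% formalin sc into dorsal hind paw. Licking time of injected paw scored 10–30 min (late phase), mirror-aided observation. Mean ± SEM, n = 7−10; ANOVA with Tukey.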

Mus musculus [3] = assay: Antinociceptive activity in Swiss Webster mouse assessed as inhibition of formalin-induced late phase pain response at 25 to 100 mg/kg, ip dosed 40 mins before formalin injection; assay type: functional, organism-based
Outline: (§1)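 Mice acclimated 30 min in chamber, dosed ip 40 min before sc injection of 20 μL 2.5% formalin into dorsal hind paw; licking time of injected paw scored 0−10 min (early phase) and 10−30 min (late phase); n = 7−10; ANOVA with Tukey.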

Mus musculus [4] = assay: CNS toxicity in Swiss Webster mouse assessed as effect on motor performance at 100 mg/kg, ip after 40 mins by rotarod test; assay type: organism-based; parameters: dose 100 mg/kg, route intraperitoneal; conditions: in vivo
Outline: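 Rota-rod test: 3 cm bar at 8 rpm; mice pre-selected 24 h earlier by remaining on bar for two consecutive 120 s periods; placed on rod 40 min after ip dosing; time on bar recorded up to 120 s; n = 6; one-way ANOVA with Tukey.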

Mus musculus [5] = assay: Antinociceptive activity in Swiss Webster mouse assessed as inhibition of acetic acid-induced abdominal constrictions at 25 to 100 mg/kg, ip dosed 40 mins before acetic acid injection; assay type: functional, organism-based; conditions: Abdomen
Outline: (§2)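 Male Swiss Webster mice dosed ip (5% DMSO in saline vehicle) 40 min before ip acetic acid 0.8% v/v, 10 mL/kg; writhes (abdominal contraction with hind-limb stretching) counted over 0−30 min; mean writhing score, n = 10 per group; ANOVA with Tukey.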

Mus musculus [6] = assay: Antinociceptive activity in Swiss Webster mouse assessed as increase in latency time at 100 mg/kg, ip measured after 0.5 hrs by hot plate test; assay type: functional, organism-based; parameters: dose 100 mg/kg
Outline: (§3)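 Hot plate held at 55 ± 1 °C; male Swiss Webster mice; reaction time to hind paw licking or jumping recorded before and after ip dosing (vehicle 5% DMSO in saline); data as difference from baseline; 10 s cutoff; n = 6; two-way ANOVA with Bonferroni.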

Mus musculus [7] = assay: Antiinflammatory activity in Swiss Webster mouse assessed as reduction in paw edema at 100 mg/kg, ip dosed 40 mins before CFA injection and measured 2 to 6 hrs post CFA stimulus; assay type: functional, organism-based; parameters: dose 100 mg/kg
Outline: (§4)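 Male Swiss Webster mice, ip pretreatment in 5% DMSO/saline 40 min before intraplantar CFA (20 μL, 1 mg/mL heat-killed M. tuberculosis). Paw volume measured by plethysmometer before and 2, 4, 6 h after CFA; edema expressed as percent increase in paw volume; n = 6 mice/group; two-way ANOVA with Bonferroni.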

Mus musculus [8] = assay: Antiinflammatory activity in Swiss Webster mouse assessed as reduction in hyperalgesia at 100 mg/kg, ip dosed 40 mins before CFA injection and measured 2 to 6 hrs post CFA stimulus; assay type: functional, organism-based; parameters: dose 100 mg/kg
Outline: (§5)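 Male Swiss Webster mice (22−28 g) given drug ip in 5% DMSO/saline (dexamethasone in 10% ethanol/saline) 40 min before 20 μL CFA (1 mg/mL heat-killed M. tuberculosis in paraffin oil/mannide monooleate) sc into right hind paw plantar region. Mechanical threshold by von Frey filaments, up−down method, at 2, 4 and 6 h; n = 6; two-way ANOVA with Bonferroni.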

Mus musculus [9] = assay: CNS toxicity in Swiss Webster mouse assessed as effect on motor performance at 100 mg/kg, ip after 40 mins by open field test; assay type: organism-based; parameters: dose 100 mg/kg, route intraperitoneal; conditions: in vivo
Outline: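 Open-field test 40 min after ip dosing: mice placed singly in 40 × 60 × 50 cm box with 12 floor squares; squares crossed with all four paws counted over 3 min; n = 6; one-way ANOVA with Tukey.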

Mus musculus [10] = assay: Antiinflammatory activity in Swiss Webster mouse assessed as reduction in hyperalgesia at 100 mg/kg, ip dosed 40 mins before CFA injection and measured 2 hrs post CFA stimulus; assay type: functional, organism-based; parameters: dose 100 mg/kg; outline: as §5
Mus musculus [11] = assay: Antiinflammatory activity in Swiss Webster mouse assessed as reduction in hyperalgesia at 100 mg/kg, ip dosed 40 mins before CFA injection and measured 4 to 6 hrs post CFA stimulus; assay type: functional, organism-based; parameters: dose 100 mg/kg; outline: as §5
Mus musculus [12] = assay: Antinociceptive activity in Swiss Webster mouse assessed as inhibition of acetic acid-induced abdominal constrictions at 25 mg/kg, ip dosed 40 mins before acetic acid injection; assay type: functional, organism-based; parameters: dose 25 mg/kg; conditions: Abdomen; outline: as §2
Mus musculus [13] = assay: Reduction in IL1-beta level in Swiss Webster mouse 100 mg/kg, ip dosed 40 mins before CFA injection and measured 3 hrs post CFA stimulus by ELISA method; assay type: functional, organism-based; parameters: dose 100 mg/kg; conditions: at 100 mg/kg
Outline: (§6)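 Mice dosed ip 40 min before intraplantar CFA; paw skin removed under terminal halothane anesthesia; proteins extracted at 100 mg tissue/mL PBS with 0.4 M NaCl, 0.05% Tween 20 and protease inhibitors; centrifuged 3000g for 10 min; supernatant IL-1β or TNF-α measured by ELISA as pg/mL; n = 6.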

Mus musculus [14] = assay: Antinociceptive activity in Swiss Webster mouse assessed as inhibition of formalin-induced late phase pain response at 50 to 100 mg/kg, ip dosed 40 mins before formalin injection; assay type: functional, organism-based; outline: as §1
Mus musculus [15] = assay: Antinociceptive activity in Swiss Webster mouse assessed as increase in reaction time at 100 mg/kg, ip measured after 3 hrs by tail flick test; assay type: functional, organism-based; parameters: dose 100 mg/kg
Outline: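 Mice habituated to restraint cylinder 20 min/day for 5 days; distal 2 cm of tail immersed in 48 ± 0.5 °C water; tail withdrawal latency measured before and after ip dosing (5% DMSO/saline vehicle); 10 s cutoff; n = 6; two-way ANOVA with Bonferroni.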

Mus musculus [16] = assay: Antiinflammatory activity in Swiss Webster mouse assessed as reduction in paw edema at 50 to 100 mg/kg, ip dosed 40 mins before CFA injection and measured 2 to 4 hrs post CFA stimulus; assay type: functional, organism-based; outline: as §4
Mus musculus [17] = assay: Reduction in TNFalpha level in Swiss Webster mouse 100 mg/kg, ip dosed 40 mins before CFA injection and measured 3 hrs post CFA stimulus by ELISA method; assay type: functional, organism-based; parameters: dose 100 mg/kg; conditions: at 100 mg/kg; outline: as §6
Mus musculus [18] = assay: Antinociceptive activity in Swiss Webster mouse assessed as inhibition of formalin-induced early phase pain response at 50 to 100 mg/kg, ip dosed 40 mins before formalin injection; assay type: functional, organism-based; outline: as §1
Mus musculus [19] = assay: Antinociceptive activity in Swiss Webster mouse assessed as increase in latency time at 100 mg/kg, ip measured after 0.5 to 2 hrs by hot plate test; assay type: functional, organism-based; parameters: dose 100 mg/kg; outline: as §3
Mus musculus [20] = assay: Antinociceptive activity in Swiss Webster mouse assessed as inhibition of formalin-induced late phase pain response at 50 mg/kg, ip dosed 40 mins before formalin injection; assay type: functional, organism-based; parameters: dose 50 mg/kg; outline: as §1
Mus musculus [21] = assay: Antinociceptive activity in Swiss Webster mouse assessed as inhibition of formalin-induced early phase pain response at 50 mg/kg, ip dosed 40 mins before formalin injection; assay type: functional, organism-based; parameters: dose 50 mg/kg; outline: as §1

SMILES | Activity (Mus musculus [4]) | inhibition (Mus musculus [5]) | inhibition (Mus musculus [7]) | inhibition (Mus musculus [8]) | Activity (Mus musculus [9]) | Activity (Mus musculus [15]) | Activity (Mus musculus [19]) | further results
COc1ccc2c(c1)c(CC(=O)O)c(C)n2C(=O)c1ccc(Cl)cc1 | – | – | – | – | – | – | – | inhibition (Mus musculus [1]): Active; inhibition (Mus musculus [2]): Active
C[C@@]12C[C@H]3OC(=O)[C@@H]1CO[C@@]14O[C@]5([C@H]2C1=O)[C@@](O)(CC[C@H]1[C@H]4C[C@@H](O)[C@@]2(O)CC=CC(=O)[C@]12C)C(=O)O[C@@]35C [PHYSALIN D] | Non-toxic | Dose-dependent effect | inactive | inactive | Non-toxic | – | – | inhibition (Mus musculus [3]): Active; Activity (Mus musculus [6]): Active
C[C@@]12C[C@H]3OC(=O)[C@@H]1CO[C@]14O[C@]5([C@H]2C1=O)[C@@](O)(CC[C@H]1[C@H]4C[C@H]2O[C@]24CC=CC(=O)[C@]14C)C(=O)O[C@@]35C [PHYSALIN F] | Non-toxic | – | – | – | Non-toxic | Active | Active | inhibition (Mus musculus [10]): Active; inhibition (Mus musculus [11]): inactive; inhibition (Mus musculus [12]): Active; inhibition (Mus musculus [13]): inactive; inhibition (Mus musculus [14]): Active; inhibition (Mus musculus [16]): Active; inhibition (Mus musculus [17]): Active; inhibition (Mus musculus [18]): Active
C[C@]12C(=O)C=CC=C1[C@@H](O)C[C@@H]1[C@@H]2CC[C@@]2(O)C(=O)O[C@@]3(C)[C@H]4C[C@]5(C)[C@@H](CO[C@@]16O[C@]23[C@H]5C6=O)C(=O)O4 [PHYSALIN G] | Non-toxic | Dose-dependent effect | inactive | inactive | Non-toxic | Active | Active | inhibition (Mus musculus [20]): Active; inhibition (Mus musculus [21]): Active
